Data: ChEMBL document CHEMBL1129260, “Evaluation of the stability and animal biodistribution of gadolinium (III) benzylamine-derivatized diethylenetriaminepentaacetic acid” (J Med Chem, 1996)

Columns and labels:
Settings in all cases: in vivo
[1] = organism: Rattus norvegicus; test: Biodistribution of Gd-LDTA (conjugated with mannose BSA) protein using [111In]- in mature female Sprague-Dawley rat colon after injecting for 4 hour.; type: ADME, organism-based
Procedure, shortened: (§1)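 Conjugate of SCN-LDTPA with BSA, mannosylated BSA or galactosylated BSA (10 equiv chelate, pH 9 bicine, RT 24 h; FPLC-purified) was labelled with 340 μCi 111In acetate at pH 5.5 for 45 min. It was then gel-filtered (Biospin-6) and checked for purity by FPLC. Mature female Sprague-Dawley rats received 19 μg of conjugate. Four rats per time point (1, 4, 24, 48 h) were killed; blood, liver, bone, kidney and colon were taken and %ID/organ was calculated.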

[2] = organism: Rattus norvegicus; test: Biodistribution of In-LDTA (conjugated with BSA) protein using [111In]- in mature female Sprague-Dawley rat bone after injecting for 4 hour.; type: ADME, organism-based, Bone element
Procedure, shortened: (§2)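 SCN-LDTPA was coupled (pH 9 bicine, 24 h, RT) to BSA, mannosylated BSA or galactosylated BSA and FPLC-purified. The conjugate (400 μg) was labeled with 340 μCi 111In acetate at pH 5.5 for 45 min and gel-filtered. Mature female Sprague-Dawley rats received 19 μg of conjugate; four rats per time point. Blood, liver, bone, kidney and colon were taken and reported as %ID/organ.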

[3] = organism: Rattus norvegicus; test: Biodistribution of Gd-LDTA (conjugated with mannose BSA) protein using [111In]- in mature female Sprague-Dawley rat kidney after injecting for 4 hour.; type: ADME, organism-based
[4] = organism: Rattus norvegicus; test: Biodistribution of Gd-LDTA (conjugated with mannose BSA) protein using [111In]- in mature female Sprague-Dawley rat kidney after injecting for 96 hour.; type: ADME, organism-based
[5] = organism: Rattus norvegicus; test: Biodistribution of In-LDTA (conjugated with mannoseBSA) protein using [111In]- in mature female Sprague-Dawley rat bone after injecting for 4 hour.; type: ADME, organism-based, Bone element; procedure, shortened: as §2
[6] = organism: Rattus norvegicus; test: Biodistribution of In-LDTA (conjugated with mannoseBSA) protein using [111In]- in mature female Sprague-Dawley rat colon after injecting for 24 hour.; type: ADME, organism-based; procedure, shortened: as §2
[7] = organism: Rattus norvegicus; test: Biodistribution of In-LDTA (conjugated with BSA) protein using [111In]- in mature female Sprague-Dawley rat colon after injecting for 24 hour.; type: ADME, organism-based; procedure, shortened: as §2
[8] = organism: Rattus norvegicus; test: Biodistribution of In-LDTA (conjugated with BSA) protein using [111In]- in mature female Sprague-Dawley rat kidney after injecting for 1 hour.; type: ADME, organism-based; procedure, shortened: as §2
[9] = organism: Rattus norvegicus; test: Biodistribution of In-LDTA (conjugated with galactose BSA)protein using [111In]- in mature female Sprague-Dawley rat blood after injecting for 4 hour.; type: ADME, organism-based; procedure, shortened: as §2
[10] = organism: Rattus norvegicus; test: Biodistribution of In-LDTA (conjugated with galactose BSA)protein using [111In]- in mature female Sprague-Dawley rat blood after injecting for 48 hour.; type: ADME, organism-based; procedure, shortened: as §2
[11] = organism: Rattus norvegicus; test: Biodistribution of In-LDTA (conjugated with galactose BSA)protein using [111In]- in mature female Sprague-Dawley rat bone after injecting for 4 hour.; type: ADME, organism-based, Bone element; procedure, shortened: as §2
[12] = organism: Rattus norvegicus; test: Biodistribution of In-LDTA (conjugated with galactose BSA)protein using [111In]- in mature female Sprague-Dawley rat colon after injecting for 1 hour.; type: ADME, organism-based; procedure, shortened: as §2
[13] = organism: Rattus norvegicus; test: Biodistribution of In-LDTA (conjugated with mannoseBSA) protein using [111In]- in mature female Sprague-Dawley rat bone after injecting for 1 hour.; type: ADME, organism-based, Bone element; procedure, shortened: as §2
[14] = organism: Rattus norvegicus; test: Biodistribution of In-LDTA (conjugated with mannoseBSA) protein using [111In]- in mature female Sprague-Dawley rat bone after injecting for 24 hour.; type: ADME, organism-based, Bone element; procedure, shortened: as §2
[15] = organism: Rattus norvegicus; test: Biodistribution of In-LDTA (conjugated with BSA) protein using [111In]- in mature female Sprague-Dawley rat liver after injecting for 4 hour.; type: ADME, organism-based; procedure, shortened: as §2
[16] = organism: Rattus norvegicus; test: Biodistribution of In-LDTA (conjugated with BSA)protein using [111In]- in mature female Sprague-Dawley rat colon after injecting for 48 hr.; type: ADME, organism-based; procedure, shortened: as §2
[17] = organism: Rattus norvegicus; test: Biodistribution of Gd-LDTA (conjugated with mannose BSA) protein using [111In]- in mature female Sprague-Dawley rat bone marrow after injecting for 24 hour.; type: ADME, organism-based
[18] = organism: Rattus norvegicus; test: Biodistribution of Gd-LDTA (conjugated with mannose BSA) protein using [111In]- in mature female Sprague-Dawley rat bone marrow after injecting for 48 hour.; type: ADME, organism-based
[19] = organism: Rattus norvegicus; test: Biodistribution of Gd-LDTA (conjugated with mannose BSA) protein using [111In]- in mature female Sprague-Dawley rat bone marrow after injecting for 1 hour.; type: ADME, organism-based
[20] = organism: Rattus norvegicus; test: Biodistribution of In-LDTA (conjugated with mannoseBSA) protein using [111In]- in mature female Sprague-Dawley rat liver after injecting for 4 hour.; type: ADME, organism-based; procedure, shortened: as §2
[21] = organism: Rattus norvegicus; test: Biodistribution of Gd-LDTA (conjugated with mannose BSA) protein using [111In]- in mature female Sprague-Dawley rat liver after injecting for 96 hour.; type: ADME, organism-based
[22] = organism: Rattus norvegicus; test: Biodistribution of In-LDTA (conjugated with BSA) protein using [111In]- in mature female Sprague-Dawley rat blood after injecting for 24 hour.; type: ADME, organism-based; procedure, shortened: as §2
[23] = organism: Rattus norvegicus; test: Biodistribution of In-LDTA (conjugated with BSA) protein using [111In]- in mature female Sprague-Dawley rat bone after injecting for 48 hour.; type: ADME, organism-based, Bone element; procedure, shortened: as §2
[24] = organism: Rattus norvegicus; test: Biodistribution of In-LDTA (conjugated with mannoseBSA) protein using [111In]- in mature female Sprague-Dawley rat kidney after injecting for 1 hour.; type: ADME, organism-based; procedure, shortened: as §2
[25] = organism: Rattus norvegicus; test: Biodistribution of Gd-DTA (conjugated with BSA)protein using [111In]- in mature female Sprague-Dawley rat kidney after injecting for 96 hour.; type: ADME, organism-based
[26] = organism: Rattus norvegicus; test: Biodistribution of Gd-DTA (conjugated with BSA)protein using [111In]- in mature female Sprague-Dawley rat blood after injecting for 1 hour.; type: ADME, organism-based; procedure, shortened: as §1
[27] = organism: Rattus norvegicus; test: Biodistribution of Gd-DTA (conjugated with BSA)protein using [111In]- in mature female Sprague-Dawley rat bone marrow after injecting for 1 hour.; type: ADME, organism-based
[28] = organism: Rattus norvegicus; test: Biodistribution of Gd-LDTA (conjugated with galactose BSA) protein using [111In]- in mature female Sprague-Dawley rat blood after injecting for 24 hour.; type: ADME, organism-based; procedure, shortened: as §1
[29] = organism: Rattus norvegicus; test: Biodistribution of Gd-LDTA (conjugated with galactose BSA) protein using [111In]- in mature female Sprague-Dawley rat bone marrow after injecting for 48 hour.; type: ADME, organism-based
[30] = organism: Rattus norvegicus; test: Biodistribution of Gd-LDTA (conjugated with galactose BSA) protein using [111In]- in mature female Sprague-Dawley rat colon after injecting for 48 hour.; type: ADME, organism-based; procedure, shortened: as §1
[31] = organism: Rattus norvegicus; test: Biodistribution of Gd-LDTA (conjugated with galactose BSA) protein using [111In]- in mature female Sprague-Dawley rat kidney after injecting for 96 hour.; type: ADME, organism-based
[32] = organism: Rattus norvegicus; test: Biodistribution of Gd-LDTA (conjugated with mannose BSA) protein using [111In]- in mature female Sprague-Dawley rat bone after injecting for 4 hour.; type: ADME, organism-based, Bone element; procedure, shortened: as §1
[33] = organism: Rattus norvegicus; test: Biodistribution of Gd-LDTA (conjugated with mannose BSA) protein using [111In]- in mature female Sprague-Dawley rat bone after injecting for 48 hour.; type: ADME, organism-based, Bone element; procedure, shortened: as §1
[34] = organism: Rattus norvegicus; test: Biodistribution of Gd-LDTA (conjugated with mannose BSA) protein using [111In]- in mature female Sprague-Dawley rat blood after injecting for 24 hour.; type: ADME, organism-based; procedure, shortened: as §1
[35] = organism: Rattus norvegicus; test: Biodistribution of Gd-DTA (conjugated with BSA)protein using [153Gd]- in mature female Sprague-Dawley rat bone marrow after injecting for 4 hour.
[36] = organism: Rattus norvegicus; test: Biodistribution of Gd-DTA (conjugated with BSA)protein using [153Gd]- in mature female Sprague-Dawley rat bone marrow after injecting for 48 hour.

## Nc1ccc(CC(C(=O)O)N(CCN(CC(=O)O)CC(=O)O)CCN(CC(=O)O)CC(=O)O)cc1 (stereo unspecified)
[1]
  ID/organ: 0.327%
[2]
  ID/organ: 19.1%
[3]
  ID/organ: 0.542%
[4]
  ID/organ: 0.405%
[5]
  ID/organ: 10.1%
[6]
  ID/organ: 0.732%
[7]
  ID/organ: 2.87%
[8]
  ID/organ: 3.15%
[9]
  ID/organ: 0.0462%
[10]
  ID/organ: 0.0267%
[11]
  ID/organ: 0.329%
[12]
  ID/organ: 0.0098%
[13]
  ID/organ: 10.5%
[14]
  ID/organ: 8.9%
[15]
  ID/organ: 17%
[16]
  ID/organ: 5.52%
[17]
  ID/organ: 2.13%
[18]
  ID/organ: 1.77%
[19]
  ID/organ: 2.61%
[20]
  ID/organ: 87.6%
[21]
  ID/organ: 24.4%
[22]
  ID/organ: 10.8%
[23]
  ID/organ: 25.9%
[24]
  ID/organ: 0.144%
[25]
  ID/organ: 2.73%
[26]
  ID/organ: 83.4%
[27]
  ID/organ: 1.19%
[28]
  ID/organ: 0.02%
[29]
  ID/organ: 0.061%
[30]
  ID/organ: 35.3%
[31]
  ID/organ: 0.193%
[32]
  ID/organ: 16.4%
[33]
  ID/organ: 20.4%
[34]
  ID/organ: 0.063%
[35]
  ID/organ: 1.75%
[36]
  ID/organ: 2.46%
